From ChEMBL document CHEMBL4393661, “PRODRUGS FOR NITROREDUCTASE BASED CANCER THERAPY- 2: Novel amide/Ntr combinations targeting PC3 cancer cells” (Eur J Med Chem, 2019) come the findings set out here.

The target in data set [1] is T1, Putative nitroreductase (Staphylococcus saprophyticus subsp. saprophyticus (strain ATCC 15305 / DSM20229 / NCIMB 8711 / NCTC 7292 / S-41), UniProt Q4A0P1).
T1 sequence (Q4A0P1 whole entry): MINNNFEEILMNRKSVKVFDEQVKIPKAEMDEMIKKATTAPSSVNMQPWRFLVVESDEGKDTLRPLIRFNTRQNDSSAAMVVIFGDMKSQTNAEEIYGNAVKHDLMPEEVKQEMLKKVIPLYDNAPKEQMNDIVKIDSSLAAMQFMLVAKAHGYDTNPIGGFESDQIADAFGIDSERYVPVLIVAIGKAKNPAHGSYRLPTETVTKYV
Briefly: Prodrug conversion assessed Staphylococcus saprophyticus nitroreductase expressed in Escherichia coli-mediated N,N'-(cyclohexane-1,4-diyl)bis(4-aminobenzamide) formation by measuring retention time at 100 uM incubated for 15 mins in presence of FDH cofactor regeneration system by HPLC analysis. The following applies: 0.25 h. The data set is classed as ADME. In a few lines: (§1)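 This was a coupled regeneration reaction: 100 µM substrate in Tris/Cl pH 7.5 with 5–15% DMSO, plus 100 µM NADH, 10 µM NAD+, 0.1 mg/mL BSA, 200 µM sodium formate, 30 µg/mL Ssap-NtrB and 30 µg/mL Candida methylica FDH, at 25 °C. Aliquots were taken over time, quenched 1:1 with cold acetonitrile and analysed by C18 HPLC using program II (20→80→20% ACN). Peak areas were read at 254 and 340 nm.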

Data set [2] relates to PC-3. Kind of data set: Cytotoxicity against human PC3 cells assessed as reduction in cell viability measured after 48 hrs in presence of Staphylococcus saprophyticus nitroreductase and NADH by SRB assay. The data set is classed as cell-based. Particulars: PC-3, 48 h. In a few lines:
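Prodrug at 180, 18 or 1.8 nM was premixed with Ssap-NtrB (31 µg/mL final) and NADH (600 µM final; 900 µM for CB1954) in 25 mM Tris-HCl pH 7.5, then added for 48 h under aerobic conditions. Cells were fixed with 12.5% TCA, stained with SRB and read at 492 nm, in triplicate.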
Background: The SRB assay estimates cell density from bound dye.

Data set [3] can be described thus: Cytotoxicity against human Hep3B cells assessed as cell viability at 9 to 150 uM measured after 48 hrs by MTT assay relative to control. It counts as cell-based, Hep 3B2. The following applies: read-out: Activity. The gist of the method: (§2)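 Hep3B and HUVEC cells were grown in high-glucose medium with 10% heat-inactivated FBS and 2 mM glutamine at 37 °C in 5% CO2. Cells were seeded at 5x10^4 per well and left 24 h to attach. They were then exposed for 48 h to 150, 75, 39, 19 and 9 µM, with 1% DMSO as vehicle control. Viability was read by MTT at 550 nm as (OD sample/OD control)×100.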

For data set [4], the target named is T1, Putative nitroreductase. Kind of data set: Prodrug conversion assessed Staphylococcus saprophyticus nitroreductase expressed in Escherichia coli-mediated N,N'-(cyclohexane-1,4-diyl)bis(4-aminobenzamide) formation by measuring retention time of metabolite at 100 uM incubated for 15 mins in presence of FDH cofactor regeneration system by HPLC analysis. The data set is classed as ADME. The following applies: 0.25 h. In a few lines:
as §1

The target in data set [5] is T1, Putative nitroreductase. Kind of data set: Substrate activity at Staphylococcus saprophyticus nitroreductase expressed in Escherichia coli assessed as retention time in the presence of NADPH at 100 uM by HPLC analysis (0 to 5 mins at 20% ACN, 25 to 35 min at 80% ACN, 40 to 45 min at 20% ACN). The data set is classed as ADME.
Data set [6] deals with T1, Putative nitroreductase. Briefly: Prodrug conversion assessed Staphylococcus saprophyticus nitroreductase expressed in Escherichia coli-mediated N,N'-(cyclohexane-1,4-diyl)bis(4-aminobenzamide) formation at 100 uM incubated for 15 mins by HPLC analysis. Particulars: 0.25 h. The data set is classed as ADME.
Data set [7] addresses T1, Putative nitroreductase. Briefly: Prodrug conversion assessed Staphylococcus saprophyticus nitroreductase expressed in Escherichia coli-mediated 4-(hydroxyamino)-N-(4-(4-nitrobenzamido)cyclohexyl)benzamide formation at 100 uM incubated for 15 mins by HPLC analysis. The data set is classed as ADME. The following applies: 0.25 h.
For data set [8], the target named is T1, Putative nitroreductase. Briefly: Prodrug conversion assessed Staphylococcus saprophyticus nitroreductase expressed in Escherichia coli-mediated 4-amino-N-(4-(4-(hydroxyamino)benzamido)cyclohexyl)benzamide formation by measuring retention time at 100 uM incubated for 15 mins in presence of FDH cofactor regeneration system by HPLC analysis. The data set is classed as ADME. The following applies: 0.25 h. In a few lines:
as §1

In data set [9] the test system is PC-3. Kind of data set: Cytotoxicity in human PC3 cells assessed as reduction in cell viability at 180 nM measured after 48 hrs by SRB assay. It counts as cell-based. The following applies: pc-3, 48 h, 0.18 µM. The gist of the method: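 They were exposed for 48 h to prodrug alone at 180 nM final, without enzyme or NADH, with 25 mM Tris-HCl as vehicle control. Cells were fixed with 12.5% TCA for 1 h at 4 °C, stained with 0.4% SRB and read at 492 nm as % cell survival, in triplicate.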

Data set [10] concerns the target T1, Putative nitroreductase. Kind of data set: Prodrug conversion assessed Staphylococcus saprophyticus nitroreductase expressed in Escherichia coli-mediated N,N'-(cyclohexane-1,4-diyl)bis(4-(hydroxyamino)benzamide) formation at 100 uM incubated for 15 mins by HPLC analysis. It counts as ADME. Particulars: 0.25 h.
Data set [11] is described as follows: Cytotoxicity against human HUVEC cells assessed as cell viability at 9 to 150 uM measured after 48 hrs by MTT assay relative to control. It counts as cell-based. Particulars: read-out: Activity. The gist of the method:
as §2
(Tetrazolium dyes change colour on reduction, which living cells bring about.)

In data set [12] the target is T2, Staphylococcus saprophyticus nitroreductase (Staphylococcus saprophyticus subsp. saprophyticus (strain ATCC 15305 / DSM20229 / NCIMB 8711 / NCTC 7292 / S-41), UniProt Q4A0P1).
T2 sequence (Q4A0P1 whole entry): T1 sequence (Q4A0P1 whole entry)
Kind of data set: Substrate activity at Staphylococcus saprophyticus nitroreductase expressed in Escherichia coli assessed as half life […] at 100 uM by HPLC analysis (0 to 5 mins at 20% ACN, 25 to 35 min at 80% ACN, 40 to 45 min at 20% ACN). The data set is classed as ADME.

The target in data set [13] is T1, Putative nitroreductase. Briefly: Prodrug conversion assessed Staphylococcus saprophyticus nitroreductase expressed in Escherichia coli-mediated 4-amino-N-(4-(4-(hydroxyamino)benzamido)cyclohexyl)benzamide formation at 100 uM incubated for 15 mins by HPLC analysis. It counts as ADME. The following applies: 0.25 h.
Data set [14] can be described thus: Solubility of the compound in 15% DMSO. It counts as physicochemical.
The target of data set [15] is T1, Putative nitroreductase. Briefly: Substrate activity at Staphylococcus saprophyticus nitroreductase expressed in Escherichia coli assessed as retention time […] at 100 uM by HPLC analysis (0 to 5 mins at 20 % ACN, 15 to 22 min at 80% ACN, 27-32 AT 20% ACN). It counts as ADME.
In data set [16] the target is T1, Putative nitroreductase. Kind of data set: Prodrug conversion assessed Staphylococcus saprophyticus nitroreductase expressed in Escherichia coli-mediated N,N'-(cyclohexane-1,4-diyl)bis(4-(hydroxyamino)benzamide) formation by measuring retention time at 100 uM incubated for 15 mins in presence of FDH cofactor regeneration system by HPLC analysis. It counts as ADME. The following applies: 0.25 h. The gist of the method:
as §1

A short description of data set [17]: Cytotoxicity against human PC3 cells assessed as cell viability at 9 to 150 uM measured after 48 hrs by MTT assay relative to control. The following applies: read-out: Activity. The data set is classed as cell-based, PC-3. The gist of the method:
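They were treated for 48 h at 9, 18, 39, 78 and 150 µM, with 1% DMSO as vehicle control. Viability was read by MTT at 550 nm.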

Consider `O=C(NC1CCC(NC(=O)c2ccc([N+](=O)[O-])cc2)CC1)c1ccc([N+](=O)[O-])cc1` (configuration not stated), for which the Retention_time on Putative nitroreductase [1] is 13.48 min; at Putative nitroreductase [4] it was 13.48 min; at Putative nitroreductase [5] it was 19.2 min; at Putative nitroreductase [8], 13.48 min; at Putative nitroreductase [15] it was 19.96 min; on Putative nitroreductase [16] it was 13.48 min. Moreover, the IC50 with PC-3 [2] was found to be 1.79 nM. Moreover, the viability at 48 h, up to 150 µM in [3], in data set [11] and in data set [17] was more than 80% each time. The Drug metabolism entry is “Metabolite_Notdetected” on Putative nitroreductase [6], “Metabolite_Detected” at Putative nitroreductase [7], “Metabolite_Notdetected” at Putative nitroreductase [10] and “Metabolite_Notdetected” at Putative nitroreductase [13]. In addition, the Activity result in the data set with PC-3 [9] is “Non-Toxic”. For the same compound, the half-life at 100 µM in [12] was less than 1.5 h. Also, the solubility entry in data set [14] is “Soluble”.

By IC50 is commonly meant the concentration that gives 50% inhibition. As usually defined, the half-life is how long it takes for the measured level to halve.
